Hits are enriched below; roughly 1.4% of the tested compounds scored in any of these assays.
SR-BI DiI-HDL act – activators of SR-BI mediated DiI-HDL uptake, primary screen, ldlA[mSR-BI] CHO cells, DiI fluorescence | 3 h; 100 = double the neutral-control signal | activation, % at 12.5 µM | actives 0.096% (n = 320,000);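 active means mean replicate activation of at least 60% and every replicate at or above 60%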;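 further: 0% = median plate neutral-control signal and 100% = twice that signal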
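Material: SR-BI-overexpressing, LDLR-lacking CHO cells; schedule: compound exposure 3 h, 37 °C; reagent: DiI-labelled HDL at 10 µg/mL final; technique: bottom-read fluorescence, 550/595 nm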
PKA-R1A activ – activators of PKA-R1A holoenzyme, primary screen, biochemical, fluorescence polarization, Cy5-IP20, bovine R1A, mouse PKAc. cAMP-dependent protein kinase type I-alpha regulatory subunit (Bos taurus) + …. PKA-R1A dissociation; scaled: DMSO 0%, 113 µM cGMP 100%. activation, % at 11.4 µM. actives 0.083% (n = 340,000). AID 504707, 2011;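 active means percent activation above the mean of all tested compounds plus 3 SD, cut at about 19% in these data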;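 further: higher means more PKAc released from R1A so a rise in polarization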
Vif inh – HIV Vif self-association inhibitors, primary screen, imaging, HEK293T, single point | actives 0.35% (n = 340,000) | HEK293T cells, Vif self-association by quenched fluorescence, 24 h | AID 602346, 2012 | inhibition, % at 7.49 µM; in the data active means inhibition above about 50%, passing the limit was not always enough
PKA-R2B act – activators of PKA-R2B holoenzyme, primary screen, biochemical, fluorescence polarization, Cy5-IP20, human; PKA-R2B holoenzyme dissociation; R2B truncated from residue 108, S112A mutant; 0% DMSO only, 100% 113 µM cGMP; activation, % at 11.4 µM; actives 0.079% (n = 340,000); cAMP-dependent protein kinase catalytic subunit beta (Homo sapiens) + cAMP-dependent …;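 active means activation above a cutoff set at the mean over all compounds plus 3 SD, cut at about 18% in these data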;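 further: higher means more holoenzyme dissociation and a rise in polarization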
Target sequence (P31323 whole entry, looked up, other chains not shown, the tested form may be a part): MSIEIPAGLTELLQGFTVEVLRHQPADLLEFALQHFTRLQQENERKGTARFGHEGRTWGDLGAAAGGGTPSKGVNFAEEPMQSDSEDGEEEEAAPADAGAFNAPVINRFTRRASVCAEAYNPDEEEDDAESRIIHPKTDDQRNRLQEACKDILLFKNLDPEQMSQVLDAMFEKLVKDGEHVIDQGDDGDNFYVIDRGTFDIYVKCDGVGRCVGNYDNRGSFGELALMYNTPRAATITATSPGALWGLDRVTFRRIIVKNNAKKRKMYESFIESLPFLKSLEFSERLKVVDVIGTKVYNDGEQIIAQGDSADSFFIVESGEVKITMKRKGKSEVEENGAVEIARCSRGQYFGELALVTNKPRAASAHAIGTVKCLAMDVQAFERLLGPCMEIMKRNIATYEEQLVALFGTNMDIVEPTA
SR-BI DiI inh – inhibitors of SR-BI mediated HDL lipid uptake, primary screen, ldlA[mSR-BI] cells, fluorescence, single point; Scavenger receptor class B member 1 (Mus musculus), Q61009; ldlA[mSR-BI] CHO cells, DiI-HDL uptake fluorescence, 3 h; inhibition, % at 12.5 µM; actives 0.96% (n = 320,000); AID 488896, 2010;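 active means mean replicate inhibition of at least 70% and a set share of replicates each scoring 70 or more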;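 further: 0% = median of neutral control wells and 100% = median of positive control wells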
Numbers without * were called inactive; / = not tested or not shown.

SMILES | SR-BI DiI-HDL act | PKA-R1A activ | Vif inh | PKA-R2B act | SR-BI DiI inh
O=C(OCc1ccccc1)c1cccc(-c2nnc(-c3ccccc3)o2)c1 | 62.4* | -4.3 | 7.0 | -0.1 | -62.4
Cc1nc(N/N=C/c2ccc(O)cc2)c2cnn(-c3ccccc3)c2n1 | -75.4 | 4.6 | -14.3 | 2.1 | 75.4*
C/C(=N\Nc1cc(C)nc(-c2ccccc2)n1)c1cccc([N+](=O)[O-])c1 | -76.9 | -6.3 | -0.2 | -10.9 | 76.9*
O=C1Nc2ccc(Br)cc2/C1=N\N=C\C1=C(N2CCOCC2)C(=C/c2ccccc2)/CC1 | -100.0 | -7.2 | -2.7 | -13.1 | 100.0*
Cc1cc(C)n(-c2ccc(NC(=O)C3CCCCN3C(=O)c3ccoc3)cc2)n1 (centres undefined) | -12.6 | 0.0 | -4.9 | 9.8 | 12.6
Fc1ccc(NC(=S)NN=Cc2ccccc2Cl)cc1 | -18.2 | -9.0 | 3.8 | -9.9 | 18.2
c1ccc(CCN2CCN=C2Nc2ccccc2)cc1 | -1.1 | 9.6 | -2.9 | 4.8 | 1.1
COc1ccc(Br)c(Cn2c(C)c(C(=O)NCc3ccccc3C(F)(F)F)sc2=O)c1 | / | / | 3.8 | / | /
CCCn1c(=N)c(C(=O)NCc2ccc3c(c2)OCO3)cc2c(=O)n3cccc(C)c3nc21 | 22.6 | 4.6 | 92.5* | -2.0 | -22.6
CCn1cc(CNC(=O)c2cc(-c3cc(OC)ccc3OC)nc3ccccc23)c(C)n1 | -78.3 | -1.5 | -3.7 | -14.1 | 78.3*
COc1ccc(/C=C/C(=O)c2cc(F)ccc2OC(=O)c2ccccc2OC)cc1OC | -49.0 | -13.5 | 90.7* | 3.6 | 49.0
Cc1c(NC(=O)c2nn3c(C(F)(F)F)cc(-c4ccccc4)nc3c2Cl)c(=O)n(-c2ccccc2)n1C | -28.5 | -14.2 | / | 2.0 | 28.5
Cc1nc(N2CCC(C)CC2)c2c(C)c(C(=O)Nc3ccc(C)c(F)c3)sc2n1 | -86.7 | 4.3 | 1.6 | 3.4 | 86.7*
COc1cc(C(=O)Oc2ccccc2/C=N/NC(=O)c2ccc(C)c(Cl)c2)cc(OC)c1OC | -114.7 | 1.4 | 3.5 | 5.8 | 114.7*
CC(=O)Nc1ccc(C(=O)N/N=C/c2ccccc2OC(=O)c2ccc(Cl)cc2)cc1 | -52.4 | -15.8 | 8.0 | -4.8 | 52.4
COc1ccc(-c2nc(N/N=C(\C)c3ccc(O)cc3)c3ccccc3n2)cc1 | / | -13.3 | 1.6 | 2.5 | /
Cc1ccccc1Nc1nnc(SCC(=O)N(C)C2CCS(=O)(=O)C2)s1 (centres undefined) | 13.8 | 9.6 | -12.1 | -6.0 | -13.8
N#CCNC(=O)C1c2ccccc2Oc2ccccc21 | -2.8 | 4.1 | -6.9 | 8.2 | 2.8
CCOc1cccc(CNc2ccc(O)cc2)c1OCc1ccccc1Cl | -80.9 | -6.1 | 9.1 | -5.5 | 80.9*
OC(c1cccc(Cl)c1)c1nc(-c2cccc3cccnc23)cs1 (centres undefined) | / | / | -5.9 | / | /
O=C(/C=C/c1ccc(S(=O)(=O)N2CCOCC2)cc1)Nc1cc(F)ccc1F | -35.9 | -5.2 | 1.7 | -1.2 | 35.9
O=[N+]([O-])c1ccccc1CCc1cnc(Cl)s1 | -84.0 | -14.1 | / | 4.6 | 84.0*
CCOc1cccc(CNCCO)c1OCc1ccc(Cl)cc1Cl | 18.7 | -0.1 | -0.8 | -5.9 | -18.7
COc1cccc(C(NC(C)=O)c2nc(-c3ccc(F)c(Cl)c3)cs2)c1 (centres undefined) | / | / | 1.0 | / | /
CN(C(=O)c1cc(S(=O)(=O)N2CCc3ccccc32)cn1C)C1CCCCC1 | 10.0 | 1.6 | -1.7 | -1.5 | -10.0
Cc1cc(C(=O)N/N=C/c2c(C)nn(-c3ccccc3)c2Cl)n[nH]1 | / | / | 71.0* | / | /
COc1ccc(Nc2nc(Nc3ccc(OC)cc3)nc(-n3[nH]c(=O)c(C)c3C)n2)cc1 | -19.1 | 2.7 | 56.2* | -5.9 | 19.1
O=C(Nc1ncc(Cc2cc(Cl)ccc2Cl)s1)c1ccc([N+](=O)[O-])cc1 | -81.5 | -12.7 | -14.3 | -3.6 | 81.5*

Screens as filed in PubChem BioAssay.
